ChEMBL document CHEMBL4610098, “Isolation and Synthesis of Veranamine, an Antidepressant Lead from the Marine Sponge Verongula rigida” (J Nat Prod, 2020)
Calls of active or inactive are those of the source.

Assays:
Mus musculus = test: Antidepressant activity in Swiss Webster (Harlan) mouse assessed as decrease in immobility time at 20 mg/kg, ip after 30 mins by forced swim test; type: functional, organism-based
How it was run: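 Mice housed five per cage on 12 h light/dark cycle, randomized (n = 6–10/group), given i.p. dose in saline, 10% ethanol or 10% ethanol/1% DMSO vehicle; desipramine 20 mg/kg as reference. Directly after 30 min locomotor session, each mouse placed in water-filled cylinder (8 cm depth, 25 °C), videotaped 6 min; immobility over final 4 min timed by three observers, averaged.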

[1] = target: Muscarinic acetylcholine receptor M4 (Homo sapiens, UniProt P08173); test: Binding affinity to muscarinic acetylcholine receptor M4 (unknown origin)
Histamine H1 receptor = Histamine H1 receptor (Homo sapiens, UniProt P35367); test: Binding affinity to histamine H1 receptor (unknown origin)
[2] = target: Alpha-2A adrenergic receptor (Homo sapiens, UniProt P08913); test: Binding affinity to adrenoceptor alpha 2A (unknown origin)
D(1B) dopamine receptor = D(1B) dopamine receptor (Homo sapiens, UniProt P21918); test: Binding affinity to dopamine D5 receptor (unknown origin)
[3] = target: Alpha-2B adrenergic receptor (Homo sapiens, UniProt P18089); test: Binding affinity to adrenoceptor alpha 2B (unknown origin)
D(4) dopamine receptor = D(4) dopamine receptor (Homo sapiens, UniProt P21917); test: Binding affinity to dopamine D4 receptor (unknown origin)
[4] = target: Sodium-dependent noradrenaline transporter (Homo sapiens, UniProt P23975); test: Binding affinity to NET (unknown origin)
Sodium-dependent noradrenaline transporter, sequence (P23975 whole entry): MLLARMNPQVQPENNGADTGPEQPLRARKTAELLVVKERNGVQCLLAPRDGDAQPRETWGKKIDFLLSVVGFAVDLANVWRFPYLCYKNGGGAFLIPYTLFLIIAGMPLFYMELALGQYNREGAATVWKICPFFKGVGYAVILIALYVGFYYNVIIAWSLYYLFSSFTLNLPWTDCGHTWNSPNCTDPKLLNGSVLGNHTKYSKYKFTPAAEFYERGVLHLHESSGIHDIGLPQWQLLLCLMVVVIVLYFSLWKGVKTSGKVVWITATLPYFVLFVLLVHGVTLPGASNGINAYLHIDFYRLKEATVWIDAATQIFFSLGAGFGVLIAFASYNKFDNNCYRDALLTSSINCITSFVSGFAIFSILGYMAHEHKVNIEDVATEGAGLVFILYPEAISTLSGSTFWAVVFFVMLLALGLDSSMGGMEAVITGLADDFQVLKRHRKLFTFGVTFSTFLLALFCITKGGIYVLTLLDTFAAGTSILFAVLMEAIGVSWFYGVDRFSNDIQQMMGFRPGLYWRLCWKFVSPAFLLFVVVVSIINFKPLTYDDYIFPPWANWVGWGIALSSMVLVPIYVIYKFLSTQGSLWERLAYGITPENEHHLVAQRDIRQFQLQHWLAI

[5] = target: Muscarinic acetylcholine receptor M2 (Homo sapiens, UniProt P08172); test: Binding affinity to muscarinic acetylcholine receptor M2 (unknown origin)
Muscarinic acetylcholine receptor M2, sequence (P08172 whole entry): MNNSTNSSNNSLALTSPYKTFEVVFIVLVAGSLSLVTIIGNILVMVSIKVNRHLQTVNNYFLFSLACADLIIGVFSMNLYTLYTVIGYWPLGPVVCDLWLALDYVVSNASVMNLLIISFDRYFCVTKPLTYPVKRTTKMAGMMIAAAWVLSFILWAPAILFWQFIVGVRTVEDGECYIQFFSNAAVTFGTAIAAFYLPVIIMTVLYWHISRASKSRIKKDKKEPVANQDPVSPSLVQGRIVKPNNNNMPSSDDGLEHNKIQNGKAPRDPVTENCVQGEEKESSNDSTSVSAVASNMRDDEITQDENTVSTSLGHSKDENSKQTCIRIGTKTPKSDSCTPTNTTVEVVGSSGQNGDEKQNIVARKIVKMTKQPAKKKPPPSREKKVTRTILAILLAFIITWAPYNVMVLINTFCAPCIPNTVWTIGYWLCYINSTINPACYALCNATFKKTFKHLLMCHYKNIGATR

[6] = target: 5-hydroxytryptamine receptor 1E (Homo sapiens, UniProt P28566); test: Binding affinity to 5HT1E receptor (unknown origin)
[7] = target: Kappa-type opioid receptor (Homo sapiens, UniProt P41145); test: Binding affinity to KOR (unknown origin)
[8] = target: T1, 5-hydroxytryptamine receptor 7 (Homo sapiens, UniProt P34969); test: Binding affinity to 5HT7A receptor (unknown origin)
T1 sequence (P34969 whole entry): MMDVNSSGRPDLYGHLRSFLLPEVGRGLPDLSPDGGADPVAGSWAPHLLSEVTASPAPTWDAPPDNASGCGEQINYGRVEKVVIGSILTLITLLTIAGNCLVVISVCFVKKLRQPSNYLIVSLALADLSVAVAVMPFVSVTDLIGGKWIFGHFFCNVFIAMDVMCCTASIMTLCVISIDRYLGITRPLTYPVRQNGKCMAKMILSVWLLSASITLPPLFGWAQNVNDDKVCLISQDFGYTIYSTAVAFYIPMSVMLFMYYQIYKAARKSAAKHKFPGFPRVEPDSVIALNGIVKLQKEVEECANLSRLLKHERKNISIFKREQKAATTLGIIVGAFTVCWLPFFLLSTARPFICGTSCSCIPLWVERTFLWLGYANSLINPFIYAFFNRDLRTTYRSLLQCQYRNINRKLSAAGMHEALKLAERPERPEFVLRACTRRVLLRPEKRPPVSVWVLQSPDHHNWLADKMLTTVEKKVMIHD

[9] = target: 5-hydroxytryptamine receptor 1A (Homo sapiens, UniProt P08908); test: Binding affinity to 5HT1A receptor (unknown origin)
[10] = target: 5-hydroxytryptamine receptor 1B (Homo sapiens, UniProt P28222); test: Binding affinity to 5HT1B receptor (unknown origin)
5-hydroxytryptamine receptor 1B, sequence (P28222 whole entry): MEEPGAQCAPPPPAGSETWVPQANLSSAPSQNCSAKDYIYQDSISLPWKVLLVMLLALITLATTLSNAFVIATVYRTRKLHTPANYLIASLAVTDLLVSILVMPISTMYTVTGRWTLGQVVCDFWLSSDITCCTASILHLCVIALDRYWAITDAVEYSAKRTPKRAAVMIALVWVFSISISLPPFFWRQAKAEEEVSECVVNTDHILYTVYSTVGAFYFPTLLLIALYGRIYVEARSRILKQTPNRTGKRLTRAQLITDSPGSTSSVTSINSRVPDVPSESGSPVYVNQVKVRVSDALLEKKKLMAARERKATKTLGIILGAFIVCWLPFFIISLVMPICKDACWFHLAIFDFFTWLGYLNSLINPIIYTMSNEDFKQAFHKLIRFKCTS

D(1A) dopamine receptor = D(1A) dopamine receptor (Homo sapiens, UniProt P21728); test: Binding affinity to dopamine D1 receptor (unknown origin)
[11] = target: 5-hydroxytryptamine receptor 1D (Homo sapiens, UniProt P28221); test: Binding affinity to 5HT1D receptor (unknown origin)
Histamine H3 receptor = Histamine H3 receptor (Homo sapiens, UniProt Q9Y5N1); test: Binding affinity to histamine H3 receptor (unknown origin)
D(3) dopamine receptor = D(3) dopamine receptor (Homo sapiens, UniProt P35462); test: Binding affinity to dopamine D3 receptor (unknown origin)
D(3) dopamine receptor, sequence (P35462 whole entry): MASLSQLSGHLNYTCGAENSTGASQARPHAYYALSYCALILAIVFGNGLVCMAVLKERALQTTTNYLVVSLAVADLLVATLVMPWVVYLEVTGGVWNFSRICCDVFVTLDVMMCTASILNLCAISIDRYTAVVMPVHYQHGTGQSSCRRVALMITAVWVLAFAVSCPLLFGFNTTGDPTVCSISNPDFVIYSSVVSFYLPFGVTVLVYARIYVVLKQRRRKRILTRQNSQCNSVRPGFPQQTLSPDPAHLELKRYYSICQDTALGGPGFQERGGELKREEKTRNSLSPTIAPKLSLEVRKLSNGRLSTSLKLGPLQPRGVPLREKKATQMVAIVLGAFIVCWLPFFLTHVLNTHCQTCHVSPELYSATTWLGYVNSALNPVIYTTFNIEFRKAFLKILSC

D(2) dopamine receptor = D(2) dopamine receptor (Homo sapiens, UniProt P14416); test: Binding affinity to dopamine D2 receptor (unknown origin)
[12] = target: Sodium-dependent dopamine transporter (Homo sapiens, UniProt Q01959); test: Binding affinity to DAT (unknown origin)
[13] = target: Beta-1 adrenergic receptor (Homo sapiens, UniProt P08588); test: Binding affinity to beta1 adrenoceptor (unknown origin)
[14] = target: T1, 5-hydroxytryptamine receptor 7; test: Binding affinity to 5HT7 receptor (unknown origin)
[15] = target: Alpha-1A adrenergic receptor (Homo sapiens, UniProt P35348); test: Binding affinity to adrenoceptor alpha 1A (unknown origin)
Histamine H4 receptor = Histamine H4 receptor (Homo sapiens, UniProt Q9H3N8); test: Binding affinity to histamine H4 receptor (unknown origin)
[16] = target: Sigma non-opioid intracellular receptor 1 (Homo sapiens, UniProt Q99720); test: Binding affinity to sigma1 receptor (unknown origin)
[17] = target: 5-hydroxytryptamine receptor 5A (Homo sapiens, UniProt P47898); test: Binding affinity to 5HT5A receptor (unknown origin)
[18] = target: 5-hydroxytryptamine receptor 2B (Homo sapiens, UniProt P41595); test: Binding affinity to 5HT2B receptor (unknown origin)
[19] = target: Alpha-1B adrenergic receptor (Homo sapiens, UniProt P35368); test: Binding affinity to adrenoceptor alpha 1B (unknown origin)
[20] = target: Alpha-2C adrenergic receptor (Homo sapiens, UniProt P18825); test: Binding affinity to adrenoceptor alpha 2C (unknown origin)
Alpha-2C adrenergic receptor, sequence (P18825 whole entry): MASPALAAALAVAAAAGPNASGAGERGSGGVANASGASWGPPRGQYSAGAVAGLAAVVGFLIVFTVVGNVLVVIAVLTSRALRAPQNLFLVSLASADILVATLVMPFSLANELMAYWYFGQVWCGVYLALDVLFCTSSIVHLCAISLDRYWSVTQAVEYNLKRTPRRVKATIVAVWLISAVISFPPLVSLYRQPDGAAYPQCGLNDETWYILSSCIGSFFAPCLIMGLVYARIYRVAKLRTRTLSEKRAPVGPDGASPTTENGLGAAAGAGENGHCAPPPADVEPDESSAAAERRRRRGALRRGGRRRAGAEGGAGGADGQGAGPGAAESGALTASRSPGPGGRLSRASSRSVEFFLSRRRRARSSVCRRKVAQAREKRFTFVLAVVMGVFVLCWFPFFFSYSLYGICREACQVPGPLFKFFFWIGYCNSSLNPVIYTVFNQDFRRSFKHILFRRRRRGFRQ

[21] = target: Muscarinic acetylcholine receptor M3 (Homo sapiens, UniProt P20309); test: Binding affinity to muscarinic acetylcholine receptor M3 (unknown origin)
[22] = target: 5-hydroxytryptamine receptor 6 (Homo sapiens, UniProt P50406); test: Binding affinity to 5HT6 receptor (unknown origin)
5-hydroxytryptamine receptor 6, sequence (P50406 whole entry): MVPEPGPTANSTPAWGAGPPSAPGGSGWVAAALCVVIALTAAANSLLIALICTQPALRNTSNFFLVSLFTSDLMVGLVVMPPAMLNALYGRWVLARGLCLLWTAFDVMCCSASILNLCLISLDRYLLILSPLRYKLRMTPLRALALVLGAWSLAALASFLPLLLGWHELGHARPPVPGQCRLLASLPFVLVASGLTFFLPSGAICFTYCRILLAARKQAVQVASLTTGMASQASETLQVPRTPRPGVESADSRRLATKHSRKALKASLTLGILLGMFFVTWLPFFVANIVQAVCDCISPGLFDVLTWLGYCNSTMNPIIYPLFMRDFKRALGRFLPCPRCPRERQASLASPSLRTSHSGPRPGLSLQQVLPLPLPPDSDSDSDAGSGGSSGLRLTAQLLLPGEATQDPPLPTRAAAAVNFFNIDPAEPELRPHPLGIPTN

[23] = target: 5-hydroxytryptamine receptor 3A (Homo sapiens, UniProt P46098); test: Binding affinity to 5HT3 receptor (unknown origin)
[24] = Effect on locomotor activity in Swiss Webster (Harlan) mouse at 20 mg/kg, ip after 30 mins by automated activity monitoring system based assay; type: ADME, organism-based; details: in vivo, 0.5 h
How it was run: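 Mice in groups of five, 12 h light/dark, randomized (n = 6–10/group), dosed i.p. in saline, 10% ethanol or 10% ethanol/1% DMSO vehicle, desipramine 20 mg/kg reference. Each mouse put in Plexiglas enclosure right after injection; photobeam interruptions recorded for 30 min, with counts from the last 10 min quantified and analyzed.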

Mu-type opioid receptor = Mu-type opioid receptor (Homo sapiens, UniProt P35372); test: Binding affinity to MOR (unknown origin)
Mu-type opioid receptor, sequence (P35372 whole entry): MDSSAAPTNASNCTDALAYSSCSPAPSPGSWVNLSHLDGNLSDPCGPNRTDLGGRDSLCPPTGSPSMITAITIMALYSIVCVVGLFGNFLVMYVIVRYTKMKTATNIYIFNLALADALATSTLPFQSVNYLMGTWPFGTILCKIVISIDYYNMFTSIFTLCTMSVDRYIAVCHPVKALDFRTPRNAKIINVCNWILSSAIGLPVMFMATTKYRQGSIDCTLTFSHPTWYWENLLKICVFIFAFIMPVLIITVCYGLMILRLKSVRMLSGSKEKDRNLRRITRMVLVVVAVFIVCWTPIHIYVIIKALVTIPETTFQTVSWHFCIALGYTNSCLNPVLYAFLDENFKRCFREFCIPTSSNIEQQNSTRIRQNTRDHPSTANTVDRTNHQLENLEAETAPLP

[25] = target: Delta-type opioid receptor (Homo sapiens, UniProt P41143); test: Binding affinity to DOR (unknown origin)
[26] = target: Sodium-dependent serotonin transporter (Homo sapiens, UniProt P31645); test: Binding affinity to SERT (unknown origin)
[27] = target: Muscarinic acetylcholine receptor M1 (Homo sapiens, UniProt P11229); test: Binding affinity to muscarinic acetylcholine receptor M1 (unknown origin)
Muscarinic acetylcholine receptor M1, sequence (P11229 whole entry): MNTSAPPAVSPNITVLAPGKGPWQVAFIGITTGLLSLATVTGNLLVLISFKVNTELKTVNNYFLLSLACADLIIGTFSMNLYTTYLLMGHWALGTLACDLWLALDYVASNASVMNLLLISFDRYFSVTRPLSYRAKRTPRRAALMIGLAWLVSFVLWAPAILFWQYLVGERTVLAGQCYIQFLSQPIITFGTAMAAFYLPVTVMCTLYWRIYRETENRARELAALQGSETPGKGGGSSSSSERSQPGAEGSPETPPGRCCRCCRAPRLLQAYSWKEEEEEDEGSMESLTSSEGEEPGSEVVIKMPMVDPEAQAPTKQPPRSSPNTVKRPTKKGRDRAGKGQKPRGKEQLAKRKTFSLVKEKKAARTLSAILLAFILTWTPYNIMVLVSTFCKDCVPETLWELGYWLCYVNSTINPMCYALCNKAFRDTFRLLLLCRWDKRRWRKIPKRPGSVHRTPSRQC

[28] = target: 5-hydroxytryptamine receptor 2A (Homo sapiens, UniProt P28223); test: Binding affinity to 5HT2A receptor (unknown origin)
5-hydroxytryptamine receptor 2A, sequence (P28223 whole entry): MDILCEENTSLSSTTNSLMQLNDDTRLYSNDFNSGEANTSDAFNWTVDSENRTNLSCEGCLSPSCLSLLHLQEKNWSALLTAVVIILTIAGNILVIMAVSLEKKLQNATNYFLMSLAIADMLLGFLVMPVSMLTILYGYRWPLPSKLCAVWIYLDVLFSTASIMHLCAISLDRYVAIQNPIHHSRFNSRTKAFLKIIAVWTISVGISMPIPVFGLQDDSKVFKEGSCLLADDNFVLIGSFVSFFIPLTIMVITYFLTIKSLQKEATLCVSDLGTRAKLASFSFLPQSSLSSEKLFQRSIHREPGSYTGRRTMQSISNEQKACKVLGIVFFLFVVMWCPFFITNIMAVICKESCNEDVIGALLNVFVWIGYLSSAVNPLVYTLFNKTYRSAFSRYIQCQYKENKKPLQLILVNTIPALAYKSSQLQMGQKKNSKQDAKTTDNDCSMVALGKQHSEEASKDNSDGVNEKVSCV

Histamine H2 receptor = Histamine H2 receptor (Homo sapiens, UniProt P25021); test: Binding affinity to histamine H2 receptor (unknown origin)
[29] = target: Muscarinic acetylcholine receptor M5 (Homo sapiens, UniProt P08912); test: Binding affinity to muscarinic acetylcholine receptor M5 (unknown origin)
[30] = target: Sigma intracellular receptor 2 (Homo sapiens, UniProt Q5BJF2); test: Binding affinity to sigma2 receptor (unknown origin)
Sigma intracellular receptor 2, sequence (Q5BJF2 whole entry): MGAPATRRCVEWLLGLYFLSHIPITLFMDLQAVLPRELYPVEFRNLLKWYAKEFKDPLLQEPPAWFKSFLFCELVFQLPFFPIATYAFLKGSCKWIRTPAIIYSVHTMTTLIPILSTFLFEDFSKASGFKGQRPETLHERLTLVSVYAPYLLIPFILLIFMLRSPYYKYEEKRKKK

[31] = target: 5-hydroxytryptamine receptor 2C (Homo sapiens, UniProt P28335); test: Binding affinity to 5HT2C receptor (unknown origin)

CNCCCN1c2ccccc2CCc2ccccc21
active: Activity (Mus musculus)

Cc1nccc2c1C(C)(C)Nc1cc(Br)ccc1-2
Non-Toxic: Activity [24]
> 10 µM: Ki [1] | Ki (Histamine H1 receptor) | Ki [2] | Ki (D(1B) dopamine receptor) | Ki [3] | Ki (D(4) dopamine receptor) | Ki [4] | Ki [5] | Ki [6] | Ki [7] | Ki [8] | Ki [9] | Ki [10] | Ki (D(1A) dopamine receptor) | Ki [11] | Ki (Histamine H3 receptor) | Ki (D(3) dopamine receptor) | Ki (D(2) dopamine receptor) | Ki [12] | Ki [13] | Ki [14] | Ki [15] | Ki (Histamine H4 receptor) | Ki [17] | Ki [19] | Ki [20] | Ki [21] | Ki [22] | Ki [23] | Ki (Mu-type opioid receptor) | Ki [25] | Ki [26] | Ki [27] | Ki [28] | Ki (Histamine H2 receptor) | Ki [29] | Ki [30] | Ki [31]
active: Activity (Mus musculus)
0.56 µM: Ki [16]
0.39 µM: Ki [18]
